What was measured:
[1] = system: L1210; assay: Ratio of IC50 for Mycoplasma hyorhinis-infected mouse L1210 cells to IC50 for mouse L1210/0 cells after 48 hrs by cell counting; type: functional
Summary of the method: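 Murine L1210/0 cells were compared with L1210/TK cells, selected for resistance to 5-bromo-2'-dUrd, and with L1210.Hyor cells, chronically infected with Mycoplasma hyorhinis. Cells were grown in DMEM with 10% FBS, 10 mM Hepes and 1 mM pyruvate at 37 °C and 5% CO2, then seeded at 60 000 cells/well with compound. They were Coulter-counted after 48 h. […] Mean of 2–4 experiments.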

[2] = system: L1210; assay: Cytostatic activity against Mycoplasma hyorhinis-infected mouse L1210 cells after 48 hrs by cell counting; type: functional, cell-based; details: L1210, 48 h
Summary of the method: (§1)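 Suspension leukemia cells in DMEM with 10% FBS, 10 mM Hepes and 1 mM sodium pyruvate at 37 °C under 5% CO2. Seeded at 60 000 cells/well with graded compound levels. Grown 48 h (L1210) or 72 h (CEM), then counted by Coulter counter. Mean ± SD of two to four independent experiments.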

[3] = system: HeLa; assay: Cytostatic activity against human HeLa cells […] by cell counting; type: functional, cell-based
[4] = system: HeLa; assay: Cytostatic activity against thymidine-kinase deficient human HeLa cells […]; type: functional, cell-based
[5] = system: CCRF-CEM; assay: Cytostatic activity against thymidine-kinase deficient human CEM cells after 72 hrs by cell counting; type: functional, cell-based; summary of the method: as §1
[6] = system: CCRF-CEM; assay: Cytostatic activity against human CEM/0 cells after 72 hrs by cell counting; type: functional, cell-based
Summary of the method: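 Suspension leukemia cells in DMEM with 10% FBS, 10 mM Hepes and 1 mM sodium pyruvate at 37 °C under 5% CO2. Seeded at 60 000 cells/well with graded compound levels. Grown 48 h (L1210) or 72 h (CEM), then counted by Coulter counter. […] Mean ± SD of two to four independent experiments.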

[7] = Cytostatic activity against mouse L1210/0 cells after 48 hrs by cell counting; type: functional, cell-based; details: L1210/0, 48 h; summary of the method: as §1
[8] = system: L1210; assay: Cytostatic activity against thymidine-kinase deficient mouse L1210 cells after 48 hrs by cell counting; type: functional, cell-based; details: L1210, 48 h; summary of the method: as §1

Compound | Ratio IC50 [1] | IC50 [2] | IC50 [3] | IC50 [4] | IC50 [5] | IC50 [6] | IC50 [7] | IC50 [8]
C[C@H](NP(=O)(OC[C@H]1O[C@@H](n2cc(F)c(=O)[nH]c2=O)C[C@@H]1O)Oc1cccc2ccccc12)C(=O)OC1CCC1 (mixture of isomers) | 2.2 | 0.024 µM | 0.069 µM | 1.5 µM | 1.5 µM | 0.073 µM | 0.011 µM | 0.088 µM
CCCCCOC(=O)[C@@H](NP(=O)(OC[C@H]1O[C@@H](n2cc(F)c(=O)[nH]c2=O)C[C@@H]1O)Oc1cccc2ccccc12)[C@@H](C)CC (mixture of isomers) | 1.67 | 0.7 µM | 0.3 µM | 11 µM | 17 µM | 0.46 µM | 0.42 µM | 12 µM
C[C@H](NP(=O)(OC[C@H]1O[C@@H](n2cc(F)c(=O)[nH]c2=O)C[C@@H]1O)Oc1cccc2ccccc12)C(=O)OC1CCCC1 (mixture of isomers) | 1.5 | 0.024 µM | 0.071 µM | 2.2 µM | 0.92 µM | 0.035 µM | 0.016 µM | 0.13 µM
O=C(OCc1ccccc1)[C@@H]1CCCN1P(=O)(OC[C@H]1O[C@@H](n2cc(F)c(=O)[nH]c2=O)C[C@@H]1O)Oc1cccc2ccccc12 (mixture of isomers) | 2.5 | 0.65 µM | 1.2 µM | 26 µM | 32 µM | 0.89 µM | 0.26 µM | 25 µM
CSCC[C@H](NP(=O)(OC[C@H]1O[C@@H](n2cc(F)c(=O)[nH]c2=O)C[C@@H]1O)Oc1cccc2ccccc12)C(=O)OCc1ccccc1 (mixture of isomers) | 3.7 | 0.2 µM | 0.087 µM | 8.3 µM | 11 µM | 0.19 µM | 0.054 µM | 1.9 µM
CCCCCOC(=O)C(C)(C)NP(=O)(OC[C@H]1O[C@@H](n2cc(F)c(=O)[nH]c2=O)C[C@@H]1O)Oc1cccc2ccccc12 (mixture of isomers) | 0.42 | 0.019 µM | 0.12 µM | 2.3 µM | 5.4 µM | 0.14 µM | 0.045 µM | 0.3 µM
CC[C@H](C)[C@H](NP(=O)(OC[C@H]1O[C@@H](n2cc(F)c(=O)[nH]c2=O)C[C@@H]1O)Oc1ccccc1)C(=O)OCc1ccccc1 (mixture of isomers) | 2.2 | 2.2 µM | 0.71 µM | 25 µM | 30 µM | 1 µM | 0.98 µM | 1.1 µM
CCCCCOC(=O)[C@H](Cc1ccccc1)NP(=O)(OC[C@H]1O[C@@H](n2cc(F)c(=O)[nH]c2=O)C[C@@H]1O)Oc1cccc2ccccc12 (mixture of isomers) | 4.67 | 0.14 µM | 0.04 µM | 6.6 µM | 8.3 µM | 0.1 µM | 0.03 µM | 2.9 µM
O=C(OCc1ccccc1)[C@H](Cc1ccccc1)NP(=O)(OC[C@H]1O[C@@H](n2cc(F)c(=O)[nH]c2=O)C[C@@H]1O)Oc1ccccc1 (mixture of isomers) | 35 | 0.56 µM | 0.014 µM | 12 µM | 11 µM | 0.25 µM | 0.016 µM | 39 µM
CC(C)C[C@H](NP(=O)(OC[C@H]1O[C@@H](n2cc(F)c(=O)[nH]c2=O)C[C@@H]1O)Oc1ccccc1)C(=O)OCc1ccccc1 (mixture of isomers) | 3.2 | 0.17 µM | 0.067 µM | 5.6 µM | 16 µM | 0.24 µM | 0.054 µM | 2 µM
CC(C)[C@H](NP(=O)(OC[C@H]1O[C@@H](n2cc(F)c(=O)[nH]c2=O)C[C@@H]1O)Oc1cccc2ccccc12)C(=O)OC1CCCCC1 (mixture of isomers) | 1.08 | 1.29 µM | 0.67 µM | 27 µM | 46 µM | 0.8 µM | 1.2 µM | 35 µM
CCCCOC(=O)[C@H](C)NP(=O)(OC[C@H]1O[C@@H](n2cc(F)c(=O)[nH]c2=O)C[C@@H]1O)Oc1cccc2ccccc12 (mixture of isomers) | 2.2 | 0.021 µM | 0.12 µM | 2.7 µM | 0.84 µM | 0.064 µM | 0.0095 µM | 0.11 µM
O=C(OCc1ccccc1)[C@@H]1CCCN1P(=O)(OC[C@H]1O[C@@H](n2cc(F)c(=O)[nH]c2=O)C[C@@H]1O)Oc1ccccc1 (mixture of isomers) | 51 | 18 µM | 1.1 µM | 20 µM | 28 µM | 0.98 µM | 0.35 µM | 31 µM
C[C@H](NP(=O)(OC[C@H]1O[C@@H](n2cc(F)c(=O)[nH]c2=O)C[C@@H]1O)Oc1cccc2ccccc12)C(=O)OC1CCOCC1 (mixture of isomers) | 11.7 | 0.48 µM | 0.13 µM | 15 µM | 43 µM | 0.11 µM | 0.041 µM | 27 µM
CCCCCCOC(=O)[C@H](C)NP(=O)(OC[C@H]1O[C@@H](n2cc(F)c(=O)[nH]c2=O)C[C@@H]1O)Oc1cccc2ccccc12 (mixture of isomers) | 0.69 | 0.0022 µM | 0.039 µM | 1.8 µM | 0.65 µM | 0.08 µM | 0.0032 µM | 0.076 µM
O=C(OCc1ccccc1)[C@H](Cc1ccccc1)NP(=O)(OC[C@H]1O[C@@H](n2cc(F)c(=O)[nH]c2=O)C[C@@H]1O)Oc1cccc2ccccc12 (mixture of isomers) | 11 | 0.23 µM | 0.16 µM | 6.8 µM | 7.2 µM | 0.1 µM | 0.021 µM | 5.6 µM
CCOC(=O)[C@H](C)NP(=O)(OC[C@H]1O[C@@H](n2cc(F)c(=O)[nH]c2=O)C[C@@H]1O)Oc1ccccc1 (mixture of isomers) | 5 | 0.54 µM | 0.48 µM | 9.8 µM | 14 µM | 0.92 µM | 0.11 µM | 0.94 µM
C[C@H](NP(=O)(OC[C@H]1O[C@@H](n2cc(F)c(=O)[nH]c2=O)C[C@@H]1O)Oc1cccc2ccccc12)C(=O)OCC1CC1 (mixture of isomers) | 2.2 | 0.031 µM | 0.068 µM | 1.4 µM | 1.1 µM | 0.059 µM | 0.014 µM | 0.12 µM
C[C@H](NP(=O)(OC[C@H]1O[C@@H](n2cc(F)c(=O)[nH]c2=O)C[C@@H]1O)Oc1cccc2ccccc12)C(=O)OCCC(C)(C)C (mixture of isomers) | 2.7 | 0.032 µM | 0.078 µM | 1.3 µM | 0.19 µM | 0.053 µM | 0.012 µM | 0.062 µM
CCOC(=O)[C@@H](NP(=O)(OC[C@H]1O[C@@H](n2cc(F)c(=O)[nH]c2=O)C[C@@H]1O)Oc1ccccc1)C(C)C (mixture of isomers) | 22 | 4.4 µM | 1.2 µM | 27 µM | > 250 µM | 1 µM | 0.2 µM | 42 µM
C[C@H](NP(=O)(OC[C@H]1O[C@@H](n2cc(F)c(=O)[nH]c2=O)C[C@@H]1O)Oc1cccc2ccccc12)C(=O)OC1CCCCC1 (mixture of isomers) | 1.4 | 0.049 µM | 0.09 µM |  | 1 µM | 0.057 µM | 0.036 µM | 0.15 µM
CSCC[C@H](NP(=O)(OC[C@H]1O[C@@H](n2cc(F)c(=O)[nH]c2=O)C[C@@H]1O)Oc1ccccc1)C(=O)OCc1ccccc1 (mixture of isomers) | 13 | 0.76 µM | 0.15 µM | 11 µM | 25 µM | 0.28 µM | 0.058 µM | 4.1 µM
C[C@H](NP(=O)(OC[C@H]1O[C@@H](n2cc(F)c(=O)[nH]c2=O)C[C@@H]1O)Oc1cccc2ccccc12)C(=O)OC1Cc2ccccc2C1 (mixture of isomers) | 1.08 | 0.042 µM | 0.1 µM | 7.1 µM | 1 µM | 0.079 µM | 0.039 µM | 40 µM
C[C@H](NP(=O)(OC[C@H]1O[C@@H](n2cc(F)c(=O)[nH]c2=O)C[C@@H]1O)Oc1cccc2ccccc12)C(=O)OCC(C)(C)C (mixture of isomers) | 1.9 | 0.18 µM | 0.7 µM | 32 µM | 6.7 µM | 0.49 µM | 0.093 µM | 1.2 µM

Reference: ChEMBL document CHEMBL2177092, “Phosphoramidate ProTides of the anticancer agent FUDR successfully deliver the preformed bioactive monophosphate in cells and confer advantage over the parent nucleoside” (J Med Chem, 2011)
